Among the data in ChEMBL document CHEMBL4000227, “Structure activity relationships of benzylproline-derived inhibitors of the glutamine transporter ASCT2” (Bioorg Med Chem Lett, 2017) are Ki, Imax and inhibition values, retold here.

Holding throughout (format): cell-based
One assay concerns the target T1, Amino acid transporter (Rattus norvegicus, UniProt Q9Z1J7).
T1 sequence (Q9Z1J7 whole entry): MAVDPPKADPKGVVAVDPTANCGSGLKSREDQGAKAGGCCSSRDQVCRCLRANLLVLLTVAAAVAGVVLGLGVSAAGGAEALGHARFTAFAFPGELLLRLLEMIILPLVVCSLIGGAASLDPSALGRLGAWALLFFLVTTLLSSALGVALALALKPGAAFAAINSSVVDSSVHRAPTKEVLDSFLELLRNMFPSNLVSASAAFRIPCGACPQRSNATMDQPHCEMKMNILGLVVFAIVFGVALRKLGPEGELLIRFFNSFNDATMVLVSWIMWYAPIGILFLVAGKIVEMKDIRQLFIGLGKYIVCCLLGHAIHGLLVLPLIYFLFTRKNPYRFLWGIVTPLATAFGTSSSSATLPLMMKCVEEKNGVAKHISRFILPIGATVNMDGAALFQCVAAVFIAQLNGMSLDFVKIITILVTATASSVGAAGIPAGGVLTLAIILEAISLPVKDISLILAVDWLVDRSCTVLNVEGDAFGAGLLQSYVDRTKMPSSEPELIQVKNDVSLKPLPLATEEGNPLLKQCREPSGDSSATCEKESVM
Description: Inhibition of rat ASCT2 expressed in HEK293 cells assessed as inhibition of L-alanine/Na+ exchange by measuring reduction in SCN anion inward current in presence of NaCl and NaSCN by whole cell patch-clamp method. The conditions noted are these: read-out: Ki(app). (The patch-clamp technique gives a direct electrical read-out from membranes.)

In assay [1] the target is T2, Amino acid transporter (Rattus norvegicus) (UniProt Q9Z1J7).
T2 sequence (whole entry): T1 sequence (Q9Z1J7 whole entry)
In words: Inhibition of rat ASCT2 expressed in HEK293 cells assessed as inhibition of L-alanine/Na+ exchange by measuring reduction in SCN anion inward current at 1 mM in presence of NaCl and NaSCN by whole cell patch-clamp method. Put shortly:
(§1)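 Rat ASCT2 transiently transfected into HEK293T cells (no detectable endogenous ASCT2); whole-cell recording at 0 mV with 140 mM external NaCl, 135 mM internal NaSCN, 10 mM internal alanine. Compound applied at 1 mM; current expressed relative to saturating alanine response, saturating current calculated as I/Imax = c/(c+Km). Outward current taken as inhibition of leak anion conductance.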

Assay [2] concerns the target T2, Amino acid transporter (Rattus norvegicus). Description: Inhibition of rat ASCT2 expressed in HEK293 cells assessed as outward current by measuring reduction in SCN anion inward current at 1 mM in presence of NaCl and NaSCN by whole cell patch-clamp method. The method, boiled down: as §1

Structures are written as SMILES. Calls of active or inactive are those of the source. The rule behind the calls is not given here.

In the case of `O=C(O)C1C[C@@H](Cc2ccccc2)CN1` (single isomer, unassigned), the Ki at Amino acid transporter stood at 2000 µM. Moreover, the Imax in assay [1] was found to be 52%.
Take `O=C(O)C1C[C@@H](Cc2ccccc2Cl)CN1` (single isomer, unassigned): the Ki on Amino acid transporter came out at 195 µM. Besides, in assay [1], the Imax was 46%. Further, in assay [2], the inhibition entry is “Active”.
On to `O=C(O)C1C[C@@H](Cc2ccc(C(F)(F)F)cc2)CN1` (single isomer, unassigned), for which the Imax in assay [1] turned out to be 47%. Moreover, in assay [2], the inhibition result is “Active”.
Turning to `O=C(O)C1C[C@@H](Cc2ccccc2F)CN1` (single isomer, unassigned), the Ki on Amino acid transporter fell in the range of 83 to 87 µM. Also, the Imax in assay [1] was found to be 61%. The inhibition result in assay [2] was “Active”.
The corresponding values for `O=C(O)[C@@H]1C[C@@H](Cc2ccc(-c3ccccc3)cc2)CN1` are 3 µM, 57% and “Active”.
For `O=C(O)[C@@H]1C[C@@H](Cc2ccc(Cl)cc2Cl)CN1`, the Ki at Amino acid transporter was determined as 30 µM. Moreover, the Imax in assay [1] was found to be 56%. Besides, in assay [2], the inhibition entry was “Active”.
As for `O=C(O)C1C[C@@H](Cc2cccc(F)c2)CN1` (single isomer, unassigned), the Ki on Amino acid transporter came out at 177 µM. Moreover, the Imax in assay [1] turned out to be 67%. Moreover, the inhibition result in assay [2] was “Active”.
Regarding `O=C(O)C1C[C@@H](Cc2ccccc2C(F)(F)F)CN1` (single isomer, unassigned), the Ki on Amino acid transporter turned out to be 220 µM. In assay [1], the Imax worked out at 49%. For the same compound, in assay [2], the inhibition result was “Active”.
In the same order, the values of `O=C(O)C1C[C@@H](Cc2ccc(F)c(F)c2)CN1` (single isomer, unassigned) are 73 µM, 51% and “Active”.
Take `O=C(O)C1C[C@@H](Cc2ccccc2[N+](=O)[O-])CN1` (single isomer, unassigned): the Imax in assay [1] was 61%. The inhibition entry in assay [2] is “Active”.
`O=C(O)C1C[C@@H](Cc2cccc(C(F)(F)F)c2)CN1` (single isomer, unassigned): in assay [1], the Imax was 43%. Also, the inhibition entry in assay [2] was “Active”.
Take `O=C(O)C1C[C@@H](Cc2ccccc2Br)CN1` (single isomer, unassigned): the Imax in assay [1] is 55%. The inhibition result in assay [2] is “Active”.
Consider `Cc1ccccc1C[C@H]1CNC(C(=O)O)C1` (single isomer, unassigned), for which, on Amino acid transporter, the Ki stood at 38 µM. The Imax in assay [1] was found to be 59%. Also, in assay [2], the inhibition entry was “Active”.
The corresponding values for `O=C(O)C1C[C@@H](Cc2ccc(F)cc2)CN1` (single isomer, unassigned) are 190 µM, 57% and “Active”.
